The whole screen tested about 2,500 compounds, of which about 460 (18%) were called active.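 The calls were made as follows: active = mean activation above a cutoff of low control average plus 3 SD from the earlier screen (cut at about 12% in these data); inactive = the rest.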 The list is a sample of the results.
Experiment: compound fluorescence interference without thin filaments, confirmation, artefact control for cardiac RTF calcium sensitizer project, biochemical (AID 504382)
Conditions: IANBD fluorescence interference counterscreen, buffer, EC20 Ca2+; at 7.2 µM; stronger effect = higher value; scaled: EC20 calcium 0, EC100 calcium 100
Outline: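 Also added: EC20 calcium, 0.472 mM; dosing: single nominal 7.2 µM compound dose, 0.7% DMSO final; timing: 15 min, 25 °C; detection: fluorescence intensity, excitation 480 nm, emission 540 nm; replicates: each compound tested in triplicate wells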

| Compound | fluorescence artifact activation |
| --- | --- |
| O=C/C(=C\Nc1ccc(S(=O)(=O)CCO)cc1)c1nc2cc(Cl)ccc2o1 | 20.2% (active) |
| Cc1[nH]c(C)c(S(=O)(=O)N2c3ccccc3CC2C)c1C(=O)N1CCCCC1 (stereo not given) | 43.6% (active) |
| COc1ccc(CNC(=O)C(C#N)c2nc3ccccc3nc2N2CCCC2)cc1 (stereo not given) | -0.08% (inactive) |
| CCOP(=O)(OCC)/C(=N/OC(=O)c1ccc(OC)cc1)C(N)=O | 0.15% (inactive) |
| COc1ccc2c(n1)Sc1nc3ccccc3nc1N2 | 0.01% (inactive) |
| COc1cccc(C2C=C(c3ccc(Br)s3)Nc3ncnn32)c1OC (stereo not given) | -0.01% (inactive) |
| CC(=O)c1cc(NC(=O)c2ccc(Cl)cc2)c(=O)oc1/C=C/N(C)C | 0.02% (inactive) |
| COc1cc2c3nnc(-c4ccc(F)cc4)c-3cn(Cc3ccc(C)cc3)c2cc1OC | 0.37% (inactive) |
| Cc1cc(=O)oc2cc(OCC(=O)OCC(=O)NC(C)C)ccc12 | -0.02% (inactive) |
| CCOC(=O)c1c(NCC(C)C)c2ccccc2[nH]c1=O | 39.3% (active) |
| COC(=O)Cn1cc(/C=C/c2cc[n+](C)cc2)c2ccccc21 | 1.9% (inactive) |
| O=C(Nc1ccc(F)cc1)OCCN1CCN(Cc2ccccc2)CCC1=O | -0.08% (inactive) |
| C=CCN1C(=O)c2cccc3c(N4CCCCC4)ccc(c23)C1=O | 2.88% (inactive) |
| O=C(COC(=O)Cn1cnc2ccccc21)Nc1cccc2c1C(=O)c1ccccc1C2=O | 5.29% (inactive) |
| Cc1cc[n+](-c2[nH]c(=O)sc2/C=N/NC([S-])=Nc2ccccc2)cc1C | 0.4% (inactive) |
| CCN(CC)c1ccc(/C=C2\SC(N)=NC2=O)cc1 | 18.7% (active) |
| O=C(N/N=C/c1ccc([N+](=O)[O-])cc1)c1cc(-c2ccc3c(c2)OCO3)n[nH]1 | 0.03% (inactive) |
| CCOC(=O)CN1C(=O)N[C@@H](c2cccc(C(F)(F)F)c2)C(C(=O)OC)=C1C | 0.03% (inactive) |
| CCOCCCNc1ccc(-c2ccccc2)nn1 | 1.31% (inactive) |
| CCC(=Cc1ccccc1OC)c1ccncc1 | 3.06% (inactive) |

| Compound | fluorescence artifact activation |
| --- | --- |
| COc1ccc(/C=C2\Oc3cc(OCC(=O)N4CCC[C@H]4C(=O)O)ccc3C2=O)c(OC)c1 | 5.17% (inactive) |
| CCN(CC)c1ccc2cc(S(=O)(=O)c3ccc(C)cc3)c(=O)oc2c1 | 9.02% (inactive) |
| Cc1ccc(-c2nc3sc(C#N)c(N)n3c(=O)c2C#N)cc1 | 0.13% (inactive) |
| CN1CCS/C1=C/C=C1/SC(=S)N(Cc2ccccc2)C1=O | -0.03% (inactive) |
| CNC(=O)N(O)C1N(C)C(=O)N(CC(=O)OC)C1(C)C (stereo not given) | 12.4% (active) |
| COc1ccc(N=Nc2nc3cc(Br)c(Br)cc3n2C)c(OC)c1 | 765% (active) |
| O=C(O)CN1C(=O)c2cccc3c(Br)ccc1c23 | 53.6% (active) |
| N#C/C(=C(/O)COC(=O)c1ccccc1O)c1nc2ccccc2s1 | 0.47% (inactive) |
| Cn1nc(C(F)(F)F)c(-c2ccc(Br)cc2)c1NC(=O)c1ccco1 | 0.14% (inactive) |
| Cc1noc(C)c1S(=O)(=O)N(C)C[C@H]1Oc2ccc(NC(=O)CCC(F)(F)F)cc2C(=O)N([C@H](C)CO)C[C@@H]1C | 0.08% (inactive) |
| COC(=O)c1cc2c(cc1NC(=O)CSCCc1ccccn1)OCO2 | 0.01% (inactive) |
| CCOC(=O)c1c(-c2ccccc2)csc1NC(=O)/C(C#N)=C/c1ccc(O)c(OC)c1 | 6.3% (inactive) |
| Cc1ccc(O)c(C(=O)c2cc(C#N)c(=O)n(-c3nccs3)c2)c1 | 0.06% (inactive) |
| CN(C)C(CNC(=O)CSc1nc2ccccc2c(=O)n1Cc1ccco1)c1ccccc1 (stereo not given) | -0.06% (inactive) |
| CCCN1CCc2c(sc(NC(=S)NC(=O)c3ccccc3)c2C#N)C1 | 11.1% (inactive) |
| CCC1(c2ccccc2)NC(=O)N(CC(=O)Nc2ccc(OC)nc2)C1=O (stereo not given) | -0.05% (inactive) |
| COc1ccccc1N=Cc1c(C)c(C#N)c2[nH]c3ccccc3n2c1=O | -0.03% (inactive) |
| CC(C)NC(=O)C1CCCN(c2nnc(-n3cccc3)s2)C1 (stereo not given) | 316% (active) |
| COc1cc2c(cc1OC)CN(Cc1cc(=O)oc3cc(C)c(C)cc13)CC2 | -0.02% (inactive) |
| Cc1ccc(Cl)c2c(N=Nc3ccccc3)c(O)[nH]c12 | 0.17% (inactive) |

| Compound | fluorescence artifact activation |
| --- | --- |
| CC1(C)CC2(CCCN(C(=S)Nc3ccccc3)C2)CCO1 (stereo not given) | 0.12% (inactive) |
| Cn1cccc1/C=C1/SC(=S)N(CC(=O)O)C1=O | 52.3% (active) |
| CCn1c(CNc2ccc(C(=O)O)cc2)nc2ccccc21 | -0.08% (inactive) |
| CCOC(=O)N1CCN(C(=S)Nc2ccccc2C)CC1 | 7.89% (inactive) |
| CC1=CC=CN2CC(O)CN=C12 (stereo not given) | 3.77% (inactive) |
| O=C(COC(=O)C1CCCCC1)Nc1ccc([N+](=O)[O-])cc1 | 28.8% (active) |
| O=C(Nc1cccc2c1N(C(=O)c1ccco1)CCC2)c1ccco1 | 5.02% (inactive) |
| Cc1ccc(-n2c(C)cc(C(=O)COC(=O)c3ccc[nH]c3=O)c2C)cc1 | -0.02% (inactive) |
| C=CCNC(=S)NNC(=O)c1ccc(OCC(C)C)cc1 | 0.28% (inactive) |
| O=S(=O)(CCN(CCS(=O)(=O)C(F)(F)F)CC1CCCO1)C(F)(F)F (stereo not given) | 0.02% (inactive) |
| CCN(CC(=O)Nc1ccccc1C(F)(F)F)C(=O)c1ccc(-n2nc(C)c(CCC(=O)OC)c2C)cc1 | 8.41% (inactive) |
| COc1[nH]c(/N=C/c2ccccc2)c(C#N)c1C#N | 0.1% (inactive) |
| C=CCn1cccc(C(=O)Nc2ccc(OC)c(Cl)c2)c1=O | 0.54% (inactive) |
| CN(C)c1ccc(C=C2SC(=S)NC2=O)cc1 | 0.13% (inactive) |
| CC(=O)C1=C(O)CCCC1=NCc1nc2ccccc2[nH]1 | 0.23% (inactive) |
| Nc1cccc(N2C(=O)c3cccc4c(N)ccc(c34)C2=O)c1 | 0.16% (inactive) |
| CC1=N/C(=C/c2ccc([N+](=O)[O-])cc2)C(=O)N1c1ccc(Cl)cc1Cl | 0.01% (inactive) |
| CC1(C(=O)Nc2nnc(SCc3ccccc3)s2)Cc2ccccc2C(=O)O1 (stereo not given) | 4.5% (inactive) |
| COc1ccc(C(=O)O)cc1S(=O)(=O)NCCc1ccccn1 | 0.58% (inactive) |
| COC1=CC2(O)CCCC2=CC1=O (stereo not given) | 0.15% (inactive) |
